From ChEMBL document CHEMBL2176902, “Identification of small-molecule enhancers of arginine methylation catalyzed by coactivator-associated arginine methyltransferase 1” (J Med Chem, 2012) come the findings set out here.

Activity calls are given as the source filed them. The rule behind the calls is not given here.

The target of assay [1] is T1, Histone-arginine methyltransferase CARM1 (Homo sapiens) (UniProt Q86X55).
T1 sequence (whole entry): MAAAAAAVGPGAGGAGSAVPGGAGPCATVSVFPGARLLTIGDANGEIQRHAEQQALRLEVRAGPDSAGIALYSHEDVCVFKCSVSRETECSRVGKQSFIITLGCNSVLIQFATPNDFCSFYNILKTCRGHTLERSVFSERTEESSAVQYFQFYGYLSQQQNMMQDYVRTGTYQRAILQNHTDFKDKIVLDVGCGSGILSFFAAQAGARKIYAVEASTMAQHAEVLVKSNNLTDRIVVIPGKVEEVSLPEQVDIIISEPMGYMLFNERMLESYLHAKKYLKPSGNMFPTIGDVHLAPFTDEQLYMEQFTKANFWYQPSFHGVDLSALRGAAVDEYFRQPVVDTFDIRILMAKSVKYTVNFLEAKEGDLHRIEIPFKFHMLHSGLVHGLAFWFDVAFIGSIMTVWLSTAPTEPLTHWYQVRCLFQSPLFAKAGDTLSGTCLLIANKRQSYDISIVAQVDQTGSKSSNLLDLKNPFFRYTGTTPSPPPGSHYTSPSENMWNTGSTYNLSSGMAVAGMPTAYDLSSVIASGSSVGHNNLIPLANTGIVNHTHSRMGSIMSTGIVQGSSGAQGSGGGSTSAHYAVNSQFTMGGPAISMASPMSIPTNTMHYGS
In words: Activation of recombinant CARM1 expressed in HEK293 cells co-expressing 3XFLAG-tagged PABP1 assessed as arginine methylation of PABP1 at 50 uM after 24 hrs. The assay is classed as cell-based. In short, it runs like this: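 Flp-In T-Rex HEK293 cells stably carrying Tet-inducible 3XFLAG-PABP1 were kept in DMEM/10% FBS with blasticidin and hygromycin. They were plated at 1 × 10⁵ cells/mL and the medium was changed after 12 h. Cells then got compound with or without tetracycline (1 μg/mL) for 24 h. RIPA lysates were immunoblotted with anti-methyl-PABP1 and anti-FLAG. Band densities were compared to DMSO control.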

The target of assay [2] is Protein arginine N-methyltransferase 1 (Homo sapiens) (UniProt Q99873). Briefly: Inhibition of human recombinant GST-PRMT1 expressed Escherichia coli BL21 using Npl3p substrate as substrate and [3H]-SAM at 50 uM after 90 mins by scintillation counting. In short, it runs like this: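 Human recombinant PRMT1 was incubated with Npl3p substrate and [³H]SAM (0.42 μM) in PBS pH 7.4 with compound at 50 μM for 90 min at 30 °C. Percent inhibition was determined.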
Sequence of Protein arginine N-methyltransferase 1 (Homo sapiens) (Q99873 whole entry, looked up): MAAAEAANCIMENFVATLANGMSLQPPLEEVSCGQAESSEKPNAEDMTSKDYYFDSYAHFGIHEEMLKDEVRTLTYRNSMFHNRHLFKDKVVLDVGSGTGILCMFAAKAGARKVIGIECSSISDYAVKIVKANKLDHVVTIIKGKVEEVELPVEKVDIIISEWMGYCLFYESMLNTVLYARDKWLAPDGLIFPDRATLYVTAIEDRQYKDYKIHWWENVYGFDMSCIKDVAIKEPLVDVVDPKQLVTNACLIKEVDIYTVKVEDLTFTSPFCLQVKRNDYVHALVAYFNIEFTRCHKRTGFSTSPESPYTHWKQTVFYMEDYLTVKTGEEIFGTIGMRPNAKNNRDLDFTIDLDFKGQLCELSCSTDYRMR

The target of assay [3] is T1, Histone-arginine methyltransferase CARM1 (Homo sapiens). Briefly: Activation of recombinant CARM1 using PABP1 as substrate and [3H]-SAM at 50 uM after 90 mins by scintillation counting. In outline: (§1)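 Recombinant CARM1 (0.2 μg) was incubated with PABP1 substrate and [³H]SAM (0.42 μM) in PBS pH 7.4 for 90 min at 30 °C. Compound was tested at 50 μM, or at 3–100 μM for concentration series. Bands were Ponceau-stained, excised and counted by liquid scintillation. Activity is given as % of DMSO control; no-SAM reactions served as negative control; at least two experiments.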

For assay [4] the target is unchanged. Briefly: Activation of recombinant CARM1 using histone H3 as substrate and [3H]-SAM at 50 uM after 90 mins by scintillation counting. In outline:
(§2)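 Recombinant CARM1 (0.2 μg) was incubated with histone H3 (1.1 μM) and [³H]SAM (0.42 μM) in PBS pH 7.4 with compound (50 μM) for 90 min at 30 °C. Methylation was measured by scintillation counting. Activity is expressed as % relative to DMSO, as the mean of at least two separate experiments.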

The target is the same in assay [5]. Briefly: Activation of recombinant CARM1 using histone H3 as substrate and [3H]-SAM after 90 mins by scintillation counting. In outline: as §2
The target of assay [6] is T2, Histone-lysine N-methyltransferase SETD7 (Homo sapiens) (UniProt Q8WTS6).
T2 sequence (whole entry): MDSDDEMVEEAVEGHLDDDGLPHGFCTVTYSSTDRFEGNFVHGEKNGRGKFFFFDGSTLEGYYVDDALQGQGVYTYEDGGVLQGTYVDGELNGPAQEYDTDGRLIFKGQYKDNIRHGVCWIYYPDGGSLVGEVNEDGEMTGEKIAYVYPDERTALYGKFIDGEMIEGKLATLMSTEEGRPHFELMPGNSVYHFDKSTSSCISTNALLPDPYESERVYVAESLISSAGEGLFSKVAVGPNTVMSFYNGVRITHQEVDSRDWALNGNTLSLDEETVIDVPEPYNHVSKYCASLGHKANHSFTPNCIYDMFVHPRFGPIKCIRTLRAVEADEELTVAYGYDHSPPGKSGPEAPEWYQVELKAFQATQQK
In words: Inhibition of recombinant SET7 using histone H3 as substrate at 50 uM and [3H]-SAM after 90 mins by scintillation counting.

Assay [7] concerns the target Protein arginine N-methyltransferase 6 (Homo sapiens) (UniProt Q96LA8). In words: Inhibition of recombinant PRMT6 using histone H3 as substrate at 50 uM and [3H]-SAM after 90 mins by scintillation counting.
Assay [8] addresses Protein arginine N-methyltransferase 3 (Homo sapiens) (UniProt O60678). Briefly: Inhibition of recombinant PRMT3 using glycine- and arginine-rich motif as substrate at 50 uM and [3H]-SAM after 90 mins by scintillation counting. In short, it runs like this: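 Recombinant PRMT3 was incubated with GAR-motif substrate and [³H]SAM (0.42 μM) in PBS pH 7.4 with compound at 50 μM for 90 min at 30 °C.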

The target of assay [9] is T1, Histone-arginine methyltransferase CARM1 (Homo sapiens). In words: Activation of recombinant CARM1 using PABP1 as substrate and [3H]-SAM after 90 mins by scintillation counting. In outline:
as §1

The target is the same in assay [10]. In words: Inhibition of recombinant CARM1 using histone H3 as substrate at 50 uM and [3H]-SAM after 90 mins by scintillation counting. In outline:
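Recombinant CARM1 (0.2 μg) incubated with histone H3 substrate (0.5 μg; H3 1.1 μM) and [3H]SAM (0.42 μM) in PBS pH 7.4 with 50 μM compound, 90 min, 30 °C. Bands Ponceau-stained, excised, scintillation counted; activity expressed as percent of DMSO control. Means of at least two separate experiments, SD in percentage points.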

In general, inhibition refers to the change of the read-out against control, counted positive when it falls.

Sequence of Protein arginine N-methyltransferase 3 (Homo sapiens) (O60678 2-531 limits assumed): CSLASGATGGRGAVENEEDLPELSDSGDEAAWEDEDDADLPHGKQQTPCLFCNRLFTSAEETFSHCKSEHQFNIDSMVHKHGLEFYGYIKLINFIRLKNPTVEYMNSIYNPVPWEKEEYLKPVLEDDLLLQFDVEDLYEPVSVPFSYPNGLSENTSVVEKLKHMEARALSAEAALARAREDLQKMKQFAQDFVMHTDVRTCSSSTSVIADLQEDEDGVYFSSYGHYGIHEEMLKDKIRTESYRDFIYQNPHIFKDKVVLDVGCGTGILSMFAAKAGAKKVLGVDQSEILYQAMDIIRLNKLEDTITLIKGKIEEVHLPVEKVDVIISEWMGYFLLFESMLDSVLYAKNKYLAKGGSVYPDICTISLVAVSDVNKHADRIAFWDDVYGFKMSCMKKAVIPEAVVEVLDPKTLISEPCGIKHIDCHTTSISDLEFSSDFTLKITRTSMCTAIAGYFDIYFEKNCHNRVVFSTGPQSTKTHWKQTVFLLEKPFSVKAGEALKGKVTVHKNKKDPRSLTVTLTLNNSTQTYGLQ
Sequence of Protein arginine N-methyltransferase 6 (Homo sapiens) (Q96LA8 whole entry, looked up): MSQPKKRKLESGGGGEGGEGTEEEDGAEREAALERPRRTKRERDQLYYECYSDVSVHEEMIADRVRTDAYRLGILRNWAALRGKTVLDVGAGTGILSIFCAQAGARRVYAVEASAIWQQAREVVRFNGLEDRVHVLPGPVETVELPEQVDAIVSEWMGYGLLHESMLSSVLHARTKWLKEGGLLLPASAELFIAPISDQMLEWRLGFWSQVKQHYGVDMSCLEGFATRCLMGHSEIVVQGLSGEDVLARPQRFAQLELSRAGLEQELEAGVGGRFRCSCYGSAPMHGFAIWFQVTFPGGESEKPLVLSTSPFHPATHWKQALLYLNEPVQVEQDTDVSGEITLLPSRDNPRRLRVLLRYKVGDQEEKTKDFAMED

As for `CCOC(=O)c1cc2cc(NC(=O)CNC(=O)Nc3ccc(C#N)cc3)ccc2[nH]1`, in assay [1], the outcome was Active. In assay [2], the inhibition result was “inactive”. Besides, the Activity stood at 358% in [3] and 115% in assay [4].

Take `N#Cc1ccc(NC(=O)NCC(=O)Nc2ccc3[nH]cc(C(=O)O)c3c2)cc1`: the inhibition result in assay [2] is “inactive”.

As to `COC(=O)c1c[nH]c2ccc(NC(=O)CNC(=O)Nc3ccc(C#N)cc3)cc12`, the inhibition entry in assay [2] was “inactive”. Also, the Activity turned out to be 38.8% in assay [3] and 135% in assay [4].

Turning to `O=C(Nc1ccc2cc(C(=O)O)cc(O)c2c1)Nc1ccc2cc(C(=O)O)cc(O)c2c1`, the Activity in assay [4] was found to be 83.1%.

Take `CCOC(=O)c1cc2cc(NC(=O)CNC(=O)Nc3ccc([N+](=O)[O-])cc3)ccc2[nH]1`: in assay [2], the inhibition entry is “inactive”. Moreover, the Activity in assay [3] is 299%; in assay [4], 176%; in assay [5], “Dose-dependent effect”; in [9] it was “Dose-dependent effect”. The inhibition was 10.2% in assay [6], 19.3% in [7] and 54.7% in assay [8].

On to `O=C(CNC(=O)Nc1ccc([N+](=O)[O-])cc1)Nc1ccc2[nH]c(C(=O)O)cc2c1`, for which the inhibition result in assay [2] was “inactive”. In addition, the Activity in assay [3] turned out to be 85.3%; in assay [4] it was 142%.

Take `CCOC(=O)c1cc2cc(NC(=O)CNC(=O)Nc3ccccc3)ccc2[nH]1`: the inhibition result in assay [2] is “inactive”. Besides, the Activity in assay [3] was determined as 10.5%; in assay [4] it was 134%.

Turning to `Cc1ccc(NC(=O)NCC(=O)Nc2ccc3[nH]c(C(=O)O)cc3c2)cc1`, in assay [2], the inhibition entry is “inactive”. The Activity in [3] was found to be 149%; in [4] it was 111%.

`CN(C)c1ccc(NC(=O)NCC(=O)Nc2ccc3[nH]cc(C(=O)O)c3c2)cc1`: in [2], the inhibition result was “inactive”.

In the case of `COC(=O)c1c[nH]c2ccc(NC(=O)CNC(=O)Nc3ccccc3)cc12`, in assay [2], the inhibition entry was “inactive”. Further, the Activity came out at 26.5% in assay [3] and 74.7% in assay [4].

With `Cc1ccc(NC(=O)NCC(=O)Nc2ccc3[nH]cc(C(=O)O)c3c2)cc1`, the inhibition entry in assay [2] is “inactive”.

With `O=C(CNC(=O)Nc1ccc([N+](=O)[O-])cc1)Nc1ccc2[nH]cc(C(=O)O)c2c1`, the inhibition entry in assay [2] is “inactive”.

As for `CCOC(=O)c1cc2cc(NC(=O)CNC(=O)Nc3ccc(C)cc3)ccc2[nH]1`, the outcome in assay [1] was Active. The inhibition entry in assay [2] was “inactive”. Also, the Activity worked out at 382% in assay [3] and 127% in [4].

For `CN(C)c1ccc(NC(=O)NCC(=O)Nc2ccc3[nH]c(C(=O)O)cc3c2)cc1`, the inhibition result in assay [2] was “inactive”. The Activity is 135% in assay [3] and 48.3% in assay [4].

Regarding `COC(=O)c1c[nH]c2ccc(NC(=O)CNC(=O)Nc3ccc(N(C)C)cc3)cc12`, the inhibition result in [2] was “inactive”. For the same compound, the Activity in assay [3] was 7.6%; in assay [4], 125%.

As to `COc1ccc(NC(=O)NCC(=O)Nc2ccc3[nH]c(C(=O)O)cc3c2)cc1`, the inhibition entry in assay [2] is “inactive”. For the same compound, the Activity in assay [3] was 96.3%; in assay [4], 211%.

Turning to `CCOC(=O)c1cc2cc(NC(=O)CNC(=O)Nc3ccc(N(C)C)cc3)ccc2[nH]1`, the inhibition result in assay [2] was “inactive”. Moreover, the Activity was 70.6% in [3] and 102% in assay [4].

Turning to `COC(=O)c1c[nH]c2ccc(NC(=O)CNC(=O)Nc3ccc(C)cc3)cc12`, in [2], the inhibition entry was “inactive”. The Activity in [3] was 4.7%; in [4], 39.7%.

As for `N#Cc1ccc(NC(=O)NCC(=O)Nc2ccc3[nH]c(C(=O)O)cc3c2)cc1`, the inhibition entry in assay [2] was “inactive”. The values for the Activity in assay [3] and in assay [4] were 81.2% and 143%, respectively.

On to `COC(=O)c1c[nH]c2ccc(NC(=O)CNC(=O)Nc3ccc(OC)cc3)cc12`, for which, in assay [2], the inhibition entry was “inactive”. The Activity in assay [3] was determined as 28.2%; in [4] it was 62.7%.

Regarding `O=C(Nc1ccc2c(O)cc(S(=O)(=O)O)cc2c1)Nc1ccc2c(O)cc(S(=O)(=O)O)cc2c1`, the Activity in [4] amounted to 74%. The inhibition was determined as 34.3% in [6], 40.7% in assay [7], 74.8% in assay [10] and 101% in assay [8].

As to `CCOC(=O)c1cc2cc(NC(=O)CNC(=O)Nc3ccc(OC)cc3)ccc2[nH]1`, in assay [2], the inhibition entry is “inactive”. For the same compound, the Activity stood at 74.7% in assay [3] and 183% in [4].

For the compound `COC(=O)c1c[nH]c2ccc(NC(=O)CNC(=O)Nc3ccc([N+](=O)[O-])cc3)cc12`, the inhibition entry in [2] was “inactive”. For the same compound, the Activity was 115% in [3] and 134% in assay [4].

`O=C(CNC(=O)Nc1ccccc1)Nc1ccc2[nH]cc(C(=O)O)c2c1`: in [2], the inhibition entry is “inactive”.

Consider `O=C(CNC(=O)Nc1ccccc1)Nc1ccc2[nH]c(C(=O)O)cc2c1`, for which, in assay [2], the inhibition entry is “inactive”. Moreover, the Activity in [3] is 172%; in assay [4] it was 167%.

As to `COc1ccc(NC(=O)NCC(=O)Nc2ccc3[nH]cc(C(=O)O)c3c2)cc1`, the inhibition result in [2] was “inactive”.
